Active and inactive are the calls of the source. No cut-off for these calls is given here.
Assays:
[1] = molecular target: Delta-aminolevulinic acid dehydratase (Pseudomonas aeruginosa (strain ATCC 15692 / PAO1 / 1C / PRS 101 / LMG12228)) (UniProt Q59643); assay: Inhibition of Pseudomonas aeruginosa PAO1 recombinant PBGS using 0.2 mM 5-ALA as substrate at 10 to 10000 uM at pH 7.5 by buffer scan assay in presence of 1 mM MgCl2
[2] = molecular target: T1, Delta-aminolevulinic acid dehydratase (Wolbachia sp. subsp. Brugia malayi (strain TRS)) (UniProt Q5GSR3); conditions: 25 to 2500 uM
T1 sequence (whole entry): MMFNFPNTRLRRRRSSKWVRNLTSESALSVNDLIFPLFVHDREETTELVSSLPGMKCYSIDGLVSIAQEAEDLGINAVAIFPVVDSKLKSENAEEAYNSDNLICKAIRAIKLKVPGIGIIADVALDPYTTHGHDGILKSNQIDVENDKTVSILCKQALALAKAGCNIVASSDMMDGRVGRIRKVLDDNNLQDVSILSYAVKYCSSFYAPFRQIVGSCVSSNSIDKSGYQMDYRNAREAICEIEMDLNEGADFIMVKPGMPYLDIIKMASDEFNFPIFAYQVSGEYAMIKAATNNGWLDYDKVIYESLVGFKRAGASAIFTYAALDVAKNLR

[3] = molecular target: Delta-aminolevulinic acid dehydratase (Pseudomonas aeruginosa (strain ATCC 15692 / PAO1 / 1C / PRS 101 / LMG12228)) (UniProt Q59643); assay: Stimulation of Pseudomonas aeruginosa PAO1 recombinant PBGS using 5 mM 5-ALA as substrate assessed as increase in Vmax at 50 to 200 uM at pH 8 by buffer scan assay in presence of 1 mM MgCl2 and 1 to 1000 mM KCl
[4] = molecular target: Delta-aminolevulinic acid dehydratase (Yersinia enterocolitica W22703) (UniProt F4MUJ9); assay: Stimulation of Yersinia enterocolitica recombinant PBGS expressed in Escherichia coli at 125 to 2000 uM by nondenaturing PAGE analysis in presence of Mg2+ and K+
Outline: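 YePBGS (2 μg) preincubated 20 min at 37 °C in BTP pH 8.0 buffer with K+, Mg2+ and wALADin1. Run on 7.5% nondenaturing PAGE; Coomassie stain and in-gel activity (100 mM KCl, 10 mM MgCl2, 500 μM 5-ALA) read with Ehrlich's reagent.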

[5] = molecular target: T2, Delta-aminolevulinic acid dehydratase (Wolbachia sp. subsp. Brugia malayi (strain TRS), UniProt Q5GSR3); assay: Inhibition of C-terminal His-tagged Wolbachia PBGS using 5-ALA as substrate
T2 sequence (Q5GSR3 whole entry): T1 sequence (whole entry)

[6] = molecular target: Delta-aminolevulinic acid dehydratase (Pseudomonas aeruginosa (strain ATCC 15692 / PAO1 / 1C / PRS 101 / LMG12228)) (UniProt Q59643); assay: Stimulation of Pseudomonas aeruginosa PAO1 recombinant PBGS
[7] = molecular target: T3, Delta-aminolevulinic acid dehydratase, chloroplastic (Pisum sativum) (UniProt P30124); assay: Non-competitive inhibition of Pisum sativum PBGS using 5-ALA as substrate at 6.25 to 100 uM; conditions: Lathyrus oleraceus
T3 sequence (whole entry): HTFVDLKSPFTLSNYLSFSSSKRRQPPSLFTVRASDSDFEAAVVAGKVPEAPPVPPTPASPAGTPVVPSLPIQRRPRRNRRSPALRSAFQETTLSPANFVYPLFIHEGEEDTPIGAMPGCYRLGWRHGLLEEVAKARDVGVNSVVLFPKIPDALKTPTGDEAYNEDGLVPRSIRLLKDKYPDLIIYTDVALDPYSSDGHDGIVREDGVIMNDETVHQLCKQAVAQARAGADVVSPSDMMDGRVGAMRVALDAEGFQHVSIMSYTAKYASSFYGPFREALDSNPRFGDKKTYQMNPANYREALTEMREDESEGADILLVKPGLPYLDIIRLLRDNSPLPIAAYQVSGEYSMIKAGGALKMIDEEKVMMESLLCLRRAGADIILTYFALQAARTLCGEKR

[8] = molecular target: Delta-aminolevulinic acid dehydratase (Yersinia enterocolitica W22703) (UniProt F4MUJ9); assay: Inhibition of Yersinia enterocolitica recombinant PBGS expressed in Escherichia coli using 5-ALA as substrate at 50 to 200 uM at pH 7 to 8.5 by buffer scan assay in presence of KCl
[9] = molecular target: Delta-aminolevulinic acid dehydratase (Pseudomonas aeruginosa (strain ATCC 15692 / PAO1 / 1C / PRS 101 / LMG12228)) (UniProt Q59643); assay: Inhibition of Pseudomonas aeruginosa PAO1 recombinant PBGS using 0.2 mM 5-ALA as substrate assessed as reduction in Vmax at 50 to 200 uM at pH 7.5 by Michaelis-Menten plot analysis in presence of MgCl2
Outline: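 PaPBGS under "standard inhibitory" conditions (100 mM Tris-HCl pH 7.5, 1 mM MgCl2, no KCl). 5-ALA varied for substrate-response curves at several wALADin1 levels; KM and VMAX derived from the fits. Incubation at 36 °C.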

[10] = molecular target: T4, Delta-aminolevulinic acid dehydratase, chloroplastic (Pisum sativum, UniProt P30124); assay: Inhibition of Pisum sativum PBGS using 5-ALA as substrate; design: species or system Lathyrus oleraceus
T4 sequence (P30124 whole entry): T3 sequence (whole entry)
Outline: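 Pea (P. sativum) PBGS at 300 nM subunit in 100 mM BTP-HCl pH 8.5 with 1 mM MgCl2, 5 mM DTT and 0.2 mM 5-ALA, 15 min at 36 °C. Porphobilinogen detected with Ehrlich's reagent. Activity normalized to 6.7% DMSO control as 100%. IC50 from variable-slope normalized-response fit.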

[11] = molecular target: T3, Delta-aminolevulinic acid dehydratase, chloroplastic (Pisum sativum); assay: Competitive inhibition of Pisum sativum PBGS using 5-ALA as substrate at 6.25 to 100 uM; conditions: Lathyrus oleraceus
[12] = molecular target: Delta-aminolevulinic acid dehydratase (Pseudomonas aeruginosa (strain ATCC 15692 / PAO1 / 1C / PRS 101 / LMG12228)) (UniProt Q59643); assay: Stimulation of Pseudomonas aeruginosa PAO1 recombinant PBGS using 5-ALA as substrate relative to control
Outline: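 His-tagged PaPBGS at 150 nM subunit in 100 mM Tris-HCl pH 8.0 with 1 mM MgCl2, 100 mM KCl and 0.2 mM 5-ALA, 10 min at 36 °C, with turnover at most 30%. Porphobilinogen read with Ehrlich's reagent. Activity normalized to 6.7% DMSO control as 100%. EC50 from variable-slope agonist fit.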

[13] = molecular target: T3, Delta-aminolevulinic acid dehydratase, chloroplastic (Pisum sativum); assay: Partial competitive inhibition of Pisum sativum PBGS using 5-ALA as substrate at 6.25 to 100 uM in presence of MgCl2; conditions: Lathyrus oleraceus
[14] = molecular target: Delta-aminolevulinic acid dehydratase (Pseudomonas aeruginosa (strain ATCC 15692 / PAO1 / 1C / PRS 101 / LMG12228)) (UniProt Q59643); assay: Inhibition of Pseudomonas aeruginosa PAO1 recombinant PBGS assessed as inhibition of octamer-inducing effect of K+ by nondenaturing PAGE analysis
Outline: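 PaPBGS (3 μg) preincubated 20 min at 37 °C in assay buffer with 1 mM Mg2+, 100 mM K+ and wALADin1, no 5-ALA. Run on 7.5% nondenaturing PAGE at 4 °C for 15–20 h. Coomassie for oligomer state; in-gel activity with 500 μM 5-ALA stained with Ehrlich's reagent.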

Chain of Delta-aminolevulinic acid dehydratase (Pseudomonas aeruginosa (strain ATCC 15692 / PAO1 / 1C / PRS 101 / LMG12228)) (Q59643 whole entry): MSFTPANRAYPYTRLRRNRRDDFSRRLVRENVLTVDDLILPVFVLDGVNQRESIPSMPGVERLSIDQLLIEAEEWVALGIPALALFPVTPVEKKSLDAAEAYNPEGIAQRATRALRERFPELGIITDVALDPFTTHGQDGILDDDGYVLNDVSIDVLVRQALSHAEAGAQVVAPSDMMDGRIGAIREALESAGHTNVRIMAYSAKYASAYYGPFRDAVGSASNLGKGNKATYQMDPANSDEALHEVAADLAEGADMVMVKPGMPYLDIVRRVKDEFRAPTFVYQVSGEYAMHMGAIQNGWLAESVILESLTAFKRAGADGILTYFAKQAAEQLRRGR
Chain of Delta-aminolevulinic acid dehydratase (Yersinia enterocolitica W22703) (F4MUJ9 as listed by the source): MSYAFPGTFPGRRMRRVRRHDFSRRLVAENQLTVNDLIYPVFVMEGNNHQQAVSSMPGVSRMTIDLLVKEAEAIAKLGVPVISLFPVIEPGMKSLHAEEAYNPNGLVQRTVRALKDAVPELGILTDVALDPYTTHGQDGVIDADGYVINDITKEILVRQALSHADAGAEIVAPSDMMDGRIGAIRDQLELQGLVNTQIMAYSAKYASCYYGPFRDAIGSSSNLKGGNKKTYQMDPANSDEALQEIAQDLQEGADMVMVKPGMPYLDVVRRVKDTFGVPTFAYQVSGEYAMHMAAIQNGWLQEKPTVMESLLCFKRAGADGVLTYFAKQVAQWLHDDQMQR

Q: For `O=C(O)c1ccc2c(c1)nc(CCNC(=O)c1cccs1)n2Cc1cccc(C(F)(F)F)c1`, which inhibition [1] is on record?
A: Active

Q: And the inhibition [2]?
A: inactive

Q: What about the Activity [3] of the same molecule?
A: Active

Q: And the Activity [4]?
A: inactive

Q: And the IC50 [5]?
A: 11.1 µM

Q: And the Activity [6]?
A: 20%

Q: What about the inhibition [7] of the same molecule?
A: Active

Q: What about the inhibition [8] of the same molecule?
A: Active

Q: And the inhibition [9]?
A: Active

Q: And the IC50 [10]?
A: 10.6 µM

Q: What about the inhibition [11] of the same molecule?
A: Active

Q: What about the Smax [12] of the same molecule?
A: 123%

Q: And the inhibition [13]?
A: Active

Q: And the inhibition [14]?
A: Dose-dependent effect

From ChEMBL document CHEMBL3286371, “wALADin benzimidazoles differentially modulate the function of porphobilinogen synthase orthologs” (J Med Chem, 2014)
